RAM network inh: inhibitors of the yeast RAM network, primary screen, dse1pr::URA3 reporter, 5-FOA selection | S. cerevisiae dse1pr::URA3 reporter, 5-FOA growth OD615, 2 d; analog-sensitive cbk1-as2 kinase mutant strain | inhibition, % at 50 µM | 1.8% of 190,000 active | AID 868, 2007;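 active means inhibition above a set limit, 3 SD over mean compound inhibition, cut at about 8.4% in these data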;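 further: 0% = DMSO-only wells with no growth and 100% = 10 µM 1-NA-PP1 full growth; inhibition rescues growth on 5-FOA so higher OD means more RAM inhibition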
Yeast life ext: compounds extending yeast replicative lifespan, primary screen, S. cerevisiae, OD615; 0.68% of 130,000 active; inhibition of the nicotinamide effect, % at 10 µM; S. cerevisiae growth with nicotinamide; deaD strain in restrictive glucose medium; AID 775, 2007;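 active means inhibition above a set limit, placed 3 SD over the median of all compounds, cut at about 26% in these data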;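 further: 0% = nicotinamide-treated wells and 100% = cells grown without nicotinamide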
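System: Modified budding yeast, DeaD strain | Buffer or medium: Restrictive glucose medium | Also added: 1.5 mM nicotinamide | Doses: 10 µM single point, 0.25% DMSO | Schedule: 48 h compound exposure at 30 °C, humidified | Detection: Absorbance at 615 nm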
BB579 growth dn: growth inhibitors of yeast BB579 in restrictive medium, primary screen, yeast lifespan-shortening project, S. cerevisiae. OD615, 48 h. inhibition, % at 10 µM. 0.51% of 140,000 active;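 active means inhibition above a set limit, 3 SD over the mean compound inhibition, cut at about 44% in these data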
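Test system: DeaD yeast strain BB579 / Buffer or medium: restrictive glucose-based CSMM-D medium / Doses: single 10 µM dose / Schedule: 4 h cell preincubation, 48 h compound exposure, 30 °C humidified / Technique: culture absorbance at 615 nm / Controls: amphotericin B positive control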
INS promoter inh: inhibitors of insulin promoter-driven GFP, primary screen, imaging, TRM-6 cells, eGFP reporter, cell count | reporter expression induced with tamoxifen | inhibition, % at 2 µM | 0.9% of 130,000 active;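 active means inhibition above the mean plus 3 SD, with well images judged a real hit on visual review, cut at about 60% in these data, passing the limit was not always enough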
Efa HMGR inh: inhibitors of E. faecalis class II HMGR, primary screen, biochemical, Enterococcus faecalis | HMG-CoA reductase (Enterococcus faecalis, mvaE) | purified E. faecalis HMGR, NADPH absorbance 340 nm kinetic | inhibition, % at 10 µM | 0.41% of 190,000 active | AID 1066, 2008;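 active means inhibition above a set limit, the median over all tested compounds plus 3 SD, cut at about 9.5% in these data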;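 further: enzyme runs in reverse so mevalonate oxidation gives rising NADPH absorbance; 0% = complete reaction with DMSO and 100% = background rate lacking mevalonate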
An asterisk follows results filed as active. Sampled rows, rich in hits. Any-hit rate of the full collection: about 3.7%.

What do the screens show for `CCCCCC(C)NC(=O)c1ccoc1C` (stereo not given)?
RAM network inh: 0; BB579 growth dn: -11; INS promoter inh: 52; Efa HMGR inh: 11*

How did Cc1cccc(C(=O)O/N=C/c2c(N3CCOCC3)n(C)c3ccccc23)c1 do in these assays?
RAM network inh: 3; Yeast life ext: -20; BB579 growth dn: 53*; Efa HMGR inh: -3

How did Cc1ccc(NN2C(=O)C=C(c3ccc(Cl)cc3)C2=O)cc1 do in these assays?
RAM network inh: 1; Yeast life ext: -6; BB579 growth dn: 47*; INS promoter inh: 4; Efa HMGR inh: 1

How did Cc1ccc(CN2CCN(Cc3ccc(O)cc3)CC2CCO)o1 (stereo not given) do in these assays?
RAM network inh: 0; Efa HMGR inh: -10

What do the screens show for `Cc1cccc(-c2ncc(CN3CCN(CC(C)C)C(CCO)C3)cn2)c1` (stereo not given)?
RAM network inh: 2; Efa HMGR inh: 9.6*

What do the screens show for `Cc1cccc[n+]1CC(=O)N1c2ccccc2Sc2ccccc21`?
RAM network inh: 4; Efa HMGR inh: 1

How did COc1ccc2c(CC(=O)Nc3ncc(C)s3)coc2c1 do in these assays?
RAM network inh: 5; INS promoter inh: -48; Efa HMGR inh: 3

What do the screens show for `Cc1[nH]c2ccccc2c1N=Nc1ccccc1C(=O)O`?
RAM network inh: 9.8*; Yeast life ext: 4; BB579 growth dn: -68; INS promoter inh: 15; Efa HMGR inh: -4

How did Cc1ccc(N(C(=O)CS(=O)CC(=O)Nc2ccc(F)cc2)C(C(=O)NC2CCCCC2)c2ccco2)cc1 (stereo not given) do in these assays?
RAM network inh: 1; Yeast life ext: 94*; BB579 growth dn: -23; INS promoter inh: -27; Efa HMGR inh: -1

Results for O=C(O)c1ccc2c3c(ncnc13)-c1ccccc1C2=O ?
RAM network inh: -1; Yeast life ext: -10; BB579 growth dn: 96*; Efa HMGR inh: 0

Results for Cc1ccccc1OCCCN1C(=O)C(=O)c2cccc(C)c21 ?
RAM network inh: -1; Yeast life ext: -16; BB579 growth dn: 83*; Efa HMGR inh: -1

What do the screens show for `Cc1nc2c(Br)cc(Br)cc2cc1O`?
RAM network inh: 2; Yeast life ext: -12; BB579 growth dn: -9; INS promoter inh: 43; Efa HMGR inh: 2

Results for CC12C(=O)N(c3cccc4cccnc34)C(=O)C1C1C=CC2C1 (stereo not given) ?
RAM network inh: 1; Yeast life ext: -8; BB579 growth dn: 46*; Efa HMGR inh: 2

How did c1ccc2[nH]c(CN3CCOCC3)nc2c1 do in these assays?
RAM network inh: 0; Yeast life ext: -2; BB579 growth dn: 19; INS promoter inh: 3; Efa HMGR inh: 2

Results for COc1ccc(-c2nc(NC(=O)c3ccc(OCC(=O)N4CCOCC4)c(OC)c3)sc2C)cc1 ?
RAM network inh: 9.0*; Yeast life ext: -1; BB579 growth dn: -14; INS promoter inh: 25; Efa HMGR inh: 0

What do the screens show for `CCN(CC)S(=O)(=O)c1ccc(NC(=O)COC(=O)CNS(=O)(=O)/C=C/c2ccccc2)cc1`?
RAM network inh: 8.4*; Yeast life ext: 0; BB579 growth dn: -40; Efa HMGR inh: -2

What do the screens show for `CC(=O)c1cc(C#N)c(N2CCOCC2)nc1C`?
RAM network inh: 0; Efa HMGR inh: 3

What do the screens show for `Cc1c(C(=O)N2CCCCC2)nn(-c2ccc(Cl)cc2)c(=O)c1C#N`?
RAM network inh: 1; INS promoter inh: -71; Efa HMGR inh: -3

What do the screens show for `c1ccc(-c2nc3nonc3nc2-c2ccccc2)cc1`?
RAM network inh: 4; Yeast life ext: -21; BB579 growth dn: 70*; Efa HMGR inh: -7

What do the screens show for `CC(C)CN1CCN(Cc2nc(C(C)C)cs2)CC1CCO` (stereo not given)?
RAM network inh: 2; Efa HMGR inh: 11*

How did CCc1ccc(OCC(=O)N(CC)CC)cc1 do in these assays?
RAM network inh: 0; Efa HMGR inh: -1

What do the screens show for `Cc1ccc(-c2nc(SCC(=O)NCC3CCCO3)c(-c3ccccc3)[nH]2)cc1` (stereo not given)?
RAM network inh: 6; Yeast life ext: 3; BB579 growth dn: -5; INS promoter inh: -29; Efa HMGR inh: 6

How did O=C(C1=C[C@@H](C2CCCCC2)C[C@@H](OCc2ccc(CO)cc2)O1)N1CCN(Cc2ccccc2)CC1 do in these assays?
RAM network inh: -1; Efa HMGR inh: -4

Results for Cc1ccccc1N=Cc1cccc(O)c1O ?
RAM network inh: 0; Yeast life ext: -11; BB579 growth dn: 97*; INS promoter inh: 0; Efa HMGR inh: 5

How did Cc1ccc(/C=C(\CCC(=O)O)c2nc3ccccc3s2)cc1[N+](=O)[O-] do in these assays?
RAM network inh: 10.0*; Yeast life ext: 4; BB579 growth dn: -38; INS promoter inh: 2; Efa HMGR inh: 1

What do the screens show for `Cc1c(O)nc(SCC(=O)Nc2ccc3c4c(cccc24)CC3)n(-c2ccc(F)cc2)c1=O`?
RAM network inh: 9.2*; Yeast life ext: -2; BB579 growth dn: -36; INS promoter inh: -25; Efa HMGR inh: 4

What do the screens show for `CCOC(=O)/C(=N\Nc1ccc(OC)cc1)c1csc(Nc2ccccc2)n1`?
RAM network inh: 11*; Yeast life ext: -4; BB579 growth dn: -15; INS promoter inh: 40; Efa HMGR inh: -1

What do the screens show for `CCSC1=NCCN1C(=O)c1ccc(S(=O)(=O)N(C)C)cc1`?
RAM network inh: 5; INS promoter inh: 15; Efa HMGR inh: -3

Results for Cc1ccccc1NC(=O)Cn1nnc(S(=O)(=O)c2ccc(C(C)(C)C)cc2)c1N ?
RAM network inh: 4; Yeast life ext: 4; BB579 growth dn: -29; INS promoter inh: -55; Efa HMGR inh: 18*

Results for CCOC(=O)C(=NC(C)CC)NNc1ccc(Br)cc1 (stereo not given) ?
RAM network inh: 0; Yeast life ext: -7; BB579 growth dn: 93*; INS promoter inh: 25; Efa HMGR inh: -3

What do the screens show for `CNc1ccc(/C=C(\CCC(=O)O)c2nc3ccccc3s2)cc1[N+](=O)[O-]`?
RAM network inh: 11*; Yeast life ext: -1; BB579 growth dn: -41; INS promoter inh: -38; Efa HMGR inh: -2

What do the screens show for `S=C1NC2CCCCC2N1` (stereo not given)?
RAM network inh: 2; Efa HMGR inh: -3

High-throughput results deposited in PubChem BioAssay by several laboratories.
